Results published in ChEMBL document CHEMBL1131317, “Antitumor agents. 181. Synthesis and biological evaluation of 6,7,2',3',4'-substituted-1,2,3,4-tetrahydro-2-phenyl-4-quinolones as a new class of antimitotic antitumor agents” (J Med Chem, 1998).
≈ marks a conversion by molar mass, not a printed value.

Tests used:
MCF7 = experiment: Cytotoxicity against human breast cancer cells (MCF-7) using SRB assay.; type: functional; settings: read-out: ED50 (the source's name)
Summary of the method: (§1)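 Cells grown at 37 °C in RPMI-1640 with 10% FBS and 100 µg/mL kanamycin, humidified 5% CO2. Seeding density set per line so control A562 reads 1-2.5. Drug given from DMSO stocks, final DMSO ≤2% (v/v), for 3 days. SRB stain, absorbance at 562 nm. […] Triplicates.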

HCT-8 = experiment: Cytotoxicity against human ileocecal carcinoma cells (HCT-8) using SRB assay.; type: functional; settings: read-out: ED50 (the source's name); summary of the method: as §1
KB = experiment: Cytotoxicity against human epidermoid carcinoma of the nasopharyngeal cells (KB) using SRB assay.; type: functional; settings: read-out: ED50 (the source's name); summary of the method: as §1
SK-MEL-2 = experiment: The compound was tested for the cytotoxicity for the cell lines of human melanoma cancer (SKMEL-2) using SRB assay.; type: functional; settings: read-out: ED50 (the source's name); summary of the method: as §1
Tubulin = Tubulin (Bos taurus, UniProt Q6B856+Q862L2+Q862F3); experiment: Inhibition of bovine brain tubulin polymerization (ITP).
A549 = experiment: Cytotoxicity against human lung carcinoma cells (A-549) using SRB assay.; type: functional; settings: read-out: ED50 (the source's name); summary of the method: as §1
CAKI-1 = experiment: Cytotoxicity against human renal cancer cells (CAKI-1) using SRB assay.; type: functional; settings: read-out: ED50 (the source's name); summary of the method: as §1
Tubulin (Bos taurus) [1] = target: T1, Tubulin (Bos taurus) (UniProt Q6B856+Q862L2+Q862F3); experiment: The compound was tested for the % inhibition of [3H]colchicine binding to bovine brain tubulin at a concentration of 1 uM
Summary of the method: (§2)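 [3H]colchicine at 5 µM incubated with 1 µM tubulin. Inhibitor present at the stated concentration (5 or 1 µM). Result given as % inhibition of colchicine binding ± SD.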

Tubulin (Bos taurus) [2] = target: T1, Tubulin (Bos taurus); experiment: % inhibition of [3H]colchicine binding to bovine brain tubulin at a concentration of 5 uM; summary of the method: as §2

| Compound | IC50 (Tubulin) [µM] | inhibition (Tubulin (Bos taurus) [1]) [%] | inhibition (Tubulin (Bos taurus) [2]) [%] | EC50 (MCF7) [µg/mL] | EC50 (HCT-8) [µg/mL] | EC50 (KB) [µg/mL] | EC50 (SK-MEL-2) [µg/mL] | EC50 (A549) [µg/mL] | EC50 (CAKI-1) [µg/mL] |
| --- | --- | --- | --- | --- | --- | --- | --- | --- | --- |
| O=C1CC(c2ccccc2)Nc2ccccc21 (configuration not stated) [Aza-flavanone] | 2.7 | – | – | 0.13 (≈ 0.582 µM) | 0.013 (≈ 0.0582 µM) | 0.07 (≈ 0.314 µM) | 0.13 (≈ 0.582 µM) | 0.013 (≈ 0.0582 µM) | 0.013 (≈ 0.0582 µM) |
| COc1cccc(-c2cc(O)c3cc(N4CCCC4)ccc3n2)c1 | 0.49 | 65 | 91 | – | – | – | – | – | – |
| COc1cccc(-c2cc(O)c3ccccc3n2)c1 | 1.5 | – | – | – | – | – | – | – | – |
| O=C1C[C@@H](c2ccccc2F)Nc2cc3c(cc21)OCO3 | 0.56 | – | 51 | 0.1 (≈ 0.351 µM) | 0.09 (≈ 0.315 µM) | 0.08 (≈ 0.28 µM) | – | 0.18 (≈ 0.631 µM) | 1 (≈ 3.51 µM) |
| O=C1CC(c2cccc(F)c2)Nc2cc3c(cc21)OCO3 (configuration not stated) | 0.75 | – | 75 | 0.032 (≈ 0.112 µM) | 0.016 (≈ 0.0561 µM) | 0.012 (≈ 0.0421 µM) | 0.016 (≈ 0.0561 µM) | 0.012 (≈ 0.0421 µM) | 0.016 (≈ 0.0561 µM) |
| COc1cccc([C@@H]2C/C(=N\NC(=O)C(=O)NC(C)c3ccccc3)c3cc4c(cc3N2)OCO4)c1 (some centres not stated) | > 40 | – | – | 3 (≈ 6.17 µM) | 1 (≈ 2.06 µM) | 1.8 (≈ 3.7 µM) | – | 2.4 (≈ 4.93 µM) | 12.5 (≈ 25.7 µM) |
| COc1cccc([C@H]2CC(=O)c3cc4c(cc3N2)OCO4)c1 | 2.3 | – | – | 0.12 (≈ 0.404 µM) | 0.08 (≈ 0.269 µM) | 0.07 (≈ 0.235 µM) | – | 0.09 (≈ 0.303 µM) | 0.25 (≈ 0.841 µM) |
| COc1cccc(-c2cc(O)c3cccnc3n2)c1 | 0.79 | – | 24 | – | – | – | – | – | – |
| COc1ccc(C2CC(=O)c3ccccc3N2)cc1 (configuration not stated) | > 40 | – | – | > 25 | > 25 | > 25 | – | > 25 | – |
| COc1cccc([C@@H]2CC(=O)c3ccccc3N2)c1 | 1.2 | – | – | 0.3 (≈ 1.18 µM) | 0.09 (≈ 0.355 µM) | 0.12 (≈ 0.474 µM) | – | 0.15 (≈ 0.592 µM) | 0.15 (≈ 0.592 µM) |
| O=C1CC(c2ccc(F)cc2)Nc2cc3c(cc21)OCO3 (configuration not stated) | 2 | – | – | 0.4 (≈ 1.4 µM) | 0.4 (≈ 1.4 µM) | 0.3 (≈ 1.05 µM) | 0.2 (≈ 0.701 µM) | 1 (≈ 3.51 µM) | 0.8 (≈ 2.8 µM) |
| COc1cc2c(c(OC)c1OC)-c1ccc(OC)c(=O)cc1[C@@H](NC(C)=O)CC2 [COLCHICINE] | – | – | – | > 0.4 | 0.016 (≈ 0.0401 µM) | 0.002 (≈ 0.00501 µM) | 0.008 (≈ 0.02 µM) | 0.002 (≈ 0.00501 µM) | 0.4 (≈ 1 µM) |
| COc1cccc([C@@H]2C/C(=N\NC(=O)C(=O)NC(C)c3ccccc3)c3ccccc3N2)c1 (some centres not stated) | > 40 | – | – | 8 (≈ 18.1 µM) | 3.8 (≈ 8.59 µM) | 8 (≈ 18.1 µM) | – | 8 (≈ 18.1 µM) | 25 (≈ 56.5 µM) |
| COc1cccc([C@H]2C/C(=N\NC(=O)C(=O)NC(C)c3ccccc3)c3ccccc3N2)c1 (some centres not stated) | > 40 | – | – | > 25 | > 25 | > 25 | – | > 25 | > 25 |
| O=C1C[C@H](c2ccccc2F)Nc2cc3c(cc21)OCO3 | 12 | – | – | 0.85 (≈ 2.98 µM) | 0.5 (≈ 1.75 µM) | 0.43 (≈ 1.51 µM) | – | 0.6 (≈ 2.1 µM) | 1.25 (≈ 4.38 µM) |

Further lines, with some results ahead:

| IC50 (Tubulin) [µM] | inhibition (Tubulin (Bos taurus) [1]) [%] | inhibition (Tubulin (Bos taurus) [2]) [%] | Compound | EC50 (MCF7) [µg/mL] | EC50 (HCT-8) [µg/mL] | EC50 (KB) [µg/mL] | EC50 (SK-MEL-2) [µg/mL] | EC50 (A549) [µg/mL] | EC50 (CAKI-1) [µg/mL] |
| --- | --- | --- | --- | --- | --- | --- | --- | --- | --- |
| > 40 | – | – | CC(NC(=O)C(=O)N/N=C1\C[C@H](c2ccccc2F)Nc2cc3c(cc21)OCO3)c1ccccc1 (some centres not stated) | 25 (≈ 52.7 µM) | 9 (≈ 19 µM) | 10 (≈ 21.1 µM) | – | 9 (≈ 19 µM) | 18 (≈ 37.9 µM) |
| 0.82 | – | 60 | COc1cccc(C2CC(=O)c3cc4c(cc3N2)OCO4)c1 (configuration not stated) | 0.04 (≈ 0.135 µM) | 0.04 (≈ 0.135 µM) | 0.02 (≈ 0.0673 µM) | 0.06 (≈ 0.202 µM) | 0.04 (≈ 0.135 µM) | 0.06 (≈ 0.202 µM) |
| > 40 | – | – | COc1cccc([C@H]2C/C(=N\NC(=O)C(=O)NC(C)c3ccccc3)c3cc4c(cc3N2)OCO4)c1 (some centres not stated) | 6.3 (≈ 12.9 µM) | 1.5 (≈ 3.08 µM) | 12 (≈ 24.7 µM) | – | 11.5 (≈ 23.6 µM) | > 25 |
| 3.3 | – | – | COc1cccc(C2CC(=O)c3ccccc3N2)c1 (configuration not stated) | 0.32 (≈ 1.26 µM) | 0.12 (≈ 0.474 µM) | 0.11 (≈ 0.434 µM) | 0.2 (≈ 0.79 µM) | 0.23 (≈ 0.908 µM) | 0.32 (≈ 1.26 µM) |
| 7.2 | – | – | COc1cccc([C@H]2CC(=O)c3ccccc3N2)c1 | 0.6 (≈ 2.37 µM) | 0.5 (≈ 1.97 µM) | 0.5 (≈ 1.97 µM) | – | 0.5 (≈ 1.97 µM) | 3.8 (≈ 15 µM) |
| 0.66 | 63 | 91 | COc1cccc(C2CC(=O)c3cc(N4CCCC4)ccc3N2)c1 (configuration not stated) | 0.11 (≈ 0.341 µM) | 0.016 (≈ 0.0496 µM) | 0.008 (≈ 0.0248 µM) | 0.016 (≈ 0.0496 µM) | 0.01 (≈ 0.031 µM) | 0.008 (≈ 0.0248 µM) |
| 0.69 | – | 67 | COc1cccc([C@@H]2CC(=O)c3cc4c(cc3N2)OCO4)c1 | 0.03 (≈ 0.101 µM) | 0.02 (≈ 0.0673 µM) | 0.02 (≈ 0.0673 µM) | – | 0.03 (≈ 0.101 µM) | 0.25 (≈ 0.841 µM) |
| > 40 | – | – | COc1ccccc1C1CC(=O)c2ccccc2N1 (configuration not stated) | 6.5 (≈ 25.7 µM) | 6 (≈ 23.7 µM) | 1.8 (≈ 7.11 µM) | 12.5 (≈ 49.3 µM) | 6 (≈ 23.7 µM) | 25 (≈ 98.7 µM) |
| 0.74 | – | 33 | COc1cccc(-c2cc(O)c3cc4c(cc3n2)OCO4)c1 | – | – | – | – | – | – |
| 1.1 | – | – | O=C1CC(c2ccccc2F)Nc2cc3c(cc21)OCO3 (configuration not stated) | 0.06 (≈ 0.21 µM) | 0.13 (≈ 0.456 µM) | 0.06 (≈ 0.21 µM) | 0.125 (≈ 0.438 µM) | 0.08 (≈ 0.28 µM) | 1 (≈ 3.51 µM) |
| > 40 | – | – | CC(NC(=O)C(=O)N/N=C1\C[C@@H](c2ccccc2F)Nc2cc3c(cc21)OCO3)c1ccccc1 (some centres not stated) | 8.5 (≈ 17.9 µM) | 2.1 (≈ 4.43 µM) | 18 (≈ 37.9 µM) | – | 13 (≈ 27.4 µM) | > 25 |
| 0.76 | 63 | 89 | O=C1CC(c2cccc(Cl)c2)Nc2ccc(N3CCCC3)cc21 (configuration not stated) | 0.31 (≈ 0.949 µM) | 0.09 (≈ 0.275 µM) | 0.05 (≈ 0.153 µM) | 0.08 (≈ 0.245 µM) | 0.09 (≈ 0.275 µM) | 0.95 (≈ 2.91 µM) |
